Calls of active or inactive are those of the source.
Legend:
[1] = test system: Mus musculus; assay: Anticonvulsant activity against MES (maximal electroshock) induced seizure in mice at 4 hr; Activity at 300 mg/kg.; assay type: functional, organism-based; design: dose 300 mg/kg
Method in brief: (§1)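 Male Carworth Farms number-one mice received the compound ip in 30% polyethylene glycol 400. Doses were 30, 100 and 300 mg/kg, with 600 mg/kg in some cases. Maximal electroshock seizure protection was scored at 30 min and 4 h after dosing. Activity is coded by the lowest effective dose.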

[2] = test system: Mus musculus; assay: Evaluated for toxicity by using rotarod test at in mice 30 min; ++ indicates activity at 300 mg/kg.; assay type: organism-based; design: dose 300 mg/kg; conditions: in vivo, 0.5 h
Method in brief: (§2)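 Neurotoxicity in male Carworth Farms number-one mice dosed ip in 30% PEG 400 at 30, 100, 300 and sometimes 600 mg/kg, tested 30 min or 4 h later. Mice placed on a 1-in. knurled rod rotating at 6 rpm; toxicity means failure to stay on the rod for 1 min. Scored by the lowest toxic dose; footnotes record loss of righting reflex or lethality.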

[3] = test system: Mus musculus; assay: Anticonvulsant activity against scMet (subcutaneous metrazole) induced seizure in mice at 4 hr; ++ indicates activity at 300 mg/kg.; assay type: functional, organism-based; design: dose 300 mg/kg
[4] = test system: Mus musculus; assay: Anticonvulsant activity against scMet (subcutaneous metrazole) induced seizure in mice at 30 min; ++ indicates activity at 300 mg/kg.; assay type: functional, organism-based; design: dose 300 mg/kg
[5] = test system: Mus musculus; assay: Evaluated for toxicity by using rotarod test in mice at 4 hr; ++ indicates activity at 300 mg/kg.; assay type: organism-based; design: dose 300 mg/kg; conditions: in vivo; method in brief: as §2
[6] = test system: Mus musculus; assay: Anticonvulsant activity against MES (maximal electroshock) induced seizure in mice at 30 min; + indicates activity at 600 mg/kg.; assay type: functional, organism-based; design: dose 600 mg/kg
Method in brief: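 Male Carworth Farms number-one mice; compounds in 30% polyethylene glycol 400, given ip at 30, 100 and 300 mg/kg, some also at 600 mg/kg. Maximal electroshock challenge at 30 min or 4 h after dosing. Scored by the lowest dose giving protection (++++ 30, +++ 100, ++ 300, + 600 mg/kg; - none at 600).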

[7] = test system: Mus musculus; assay: Anticonvulsant activity against scMet (subcutaneous metrazole) induced seizure in mice at 4 hr; ++ = Activity at 300 mg/kg.; assay type: functional, organism-based; design: dose 300 mg/kg
[8] = species on record: Mus musculus; assay: (§3) Evaluation of neurologic deficit by rotarod procedure in mice; assay type: functional
Method in brief: (§4)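 Male Carworth Farms number-one mice were dosed ip (30% PEG 400 vehicle) and placed on a 1-in. knurled plastic rod rotating at 6 rpm. Neurotoxicity meant failure to stay on the rod for 1 min. TD50 was determined graphically.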

[9] = Protective index (PI) which is defined as the ratio of TD50 to the ED50 (MES).; assay type: functional
Method in brief: (§5)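 Both values come from ip dosing in 30% PEG 400 to male Carworth Farms number-one mice and were derived by the graphical method.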

[10] = test system: Mus musculus; assay: Anticonvulsant activity against scMet (subcutaneous metrazole) induced seizure in mice at 30 min; ++ = Activity at 300 mg/kg.; assay type: functional, organism-based; design: dose 300 mg/kg
[11] = test system: Mus musculus; assay: Evaluated for toxicity by using rotarod test in mice at 4 hr; ++ = Activity at 300 mg/kg.; assay type: organism-based; design: dose 300 mg/kg; conditions: in vivo; method in brief: as §2
[12] = test system: Mus musculus; assay: Anticonvulsant activity against MES (maximal electroshock) induced seizure in mice at 4 hr; ++ = Activity at 300 mg/kg.; assay type: functional, organism-based; design: dose 300 mg/kg; method in brief: as §1
[13] = test system: Mus musculus; assay: Evaluated for toxicity by using rotarod test at in mice 30 min; +++ = Activity at 100 mg/kg,*-Loss of righting reflex at less than 300 mg/kg; assay type: organism-based; conditions: in vivo, 0.5 h; method in brief: as §2
[14] = test system: Mus musculus; assay: Anticonvulsant activity against MES (maximal electroshock) induced seizure in mice at 30 min; +++ = Activity at 100 mg/kg.; assay type: functional, organism-based; design: dose 100 mg/kg; method in brief: as §1
[15] = species on record: Mus musculus; assay: Evaluation of inhibitory activity against scMet induced convulsions in mice; NA = No activity.; assay type: functional, organism-based
[16] = test system: Mus musculus; assay: Anticonvulsant activity against MES (maximal electroshock) induced seizure in mice at 30 min; +++ = activity at 100 mg/kg; assay type: functional, organism-based; design: dose 100 mg/kg; method in brief: as §1
[17] = test system: Mus musculus; assay: Anticonvulsant activity against MES (maximal electroshock) induced seizure in mice at 4 hr; f = No activity at 100 mg/kg; assay type: functional, organism-based; design: dose 100 mg/kg; method in brief: as §1
[18] = test system: Mus musculus; assay: Evaluated for toxicity by using rotarod test in mice at 4 hr; f = No activity at 100 mg/kg; assay type: organism-based; design: dose 100 mg/kg; conditions: in vivo; method in brief: as §2
[19] = test system: Mus musculus; assay: Evaluated for toxicity by using rotarod test at in mice 30 min; +++ = activity at 100 mg/kg *-LD50 less than 300 mg/kg; assay type: organism-based; conditions: in vivo, 0.5 h; method in brief: as §2
[20] = test system: Mus musculus; assay: Anticonvulsant activity against scMet (subcutaneous metrazole) induced seizure in mice at 4 hr; f = No activity at 100 mg/kg; assay type: functional, organism-based; design: dose 100 mg/kg
[21] = test system: Mus musculus; assay: Anticonvulsant activity against scMet (subcutaneous metrazole) induced seizure in mice at 30 min; f = No activity at 100 mg/kg; assay type: functional, organism-based; design: dose 100 mg/kg
[22] = test system: Mus musculus; assay: Anticonvulsant activity against MES (maximal electroshock) induced seizure in mice at 4 hr; f = No activity at 100 mg/kg.; assay type: functional, organism-based; design: dose 100 mg/kg; method in brief: as §1
[23] = test system: Mus musculus; assay: Anticonvulsant activity against scMet (subcutaneous metrazole) induced seizure in mice at 30 min; +++ = Indicates activity at 100 mg/kg.; assay type: functional, organism-based; design: dose 100 mg/kg
[24] = as §3; assay type: ADME, organism-based; conditions: mouse, in vivo; method in brief: as §4
[25] = test system: Mus musculus; assay: Anticonvulsant activity against scMet (subcutaneous metrazole) induced seizure in mice at 4 hr; f = No activity at 100 mg/kg.; assay type: functional, organism-based; design: dose 100 mg/kg
[26] = Protective index (PI) which is defined as the ratio of TD50 to the ED50 (ScMet).; assay type: functional; method in brief: as §5
[27] = test system: Mus musculus; assay: Evaluated for toxicity by using rotarod test in mice at 4 hr; f = No activity at 100 mg/kg.; assay type: organism-based; design: dose 100 mg/kg; conditions: in vivo; method in brief: as §2
[28] = test system: Mus musculus; assay: Evaluated for toxicity by using rotarod test at in mice 30 min; +++ = Indicates activity at 100 mg/kg.; assay type: organism-based; design: dose 100 mg/kg; conditions: in vivo, 0.5 h; method in brief: as §2
[29] = test system: Mus musculus; assay: Anticonvulsant activity against MES (maximal electroshock) induced seizure in mice at 4 hr; +++ indicates activity at 100 mg/kg.; assay type: functional, organism-based; design: dose 100 mg/kg; method in brief: as §1
[30] = test system: Mus musculus; assay: Anticonvulsant activity against scMet (subcutaneous metrazole) induced seizure in mice at 30 min; +++ indicates activity at 100 mg/kg.; assay type: functional, organism-based; design: dose 100 mg/kg
[31] = test system: Mus musculus; assay: Anticonvulsant activity against scMet (subcutaneous metrazole) induced seizure in mice at 4 hr; + = Activity at 600 mg/kg.; assay type: functional, organism-based; design: dose 600 mg/kg
[32] = test system: Mus musculus; assay: Evaluated for toxicity by using rotarod test in mice at 30 min; + = Activity at 600 mg/kg.; assay type: organism-based; design: dose 600 mg/kg; conditions: in vivo, 0.5 h; method in brief: as §2
[33] = test system: Mus musculus; assay: Anticonvulsant activity against scMet (subcutaneous metrazole) induced seizure in mice at 30 min; + = Activity at 600 mg/kg.; assay type: functional, organism-based; design: dose 600 mg/kg
[34] = test system: Mus musculus; assay: Evaluated for toxicity by using rotarod test in mice at 4 hr; + = Activity at 600 mg/kg.; assay type: organism-based; design: dose 600 mg/kg; conditions: in vivo; method in brief: as §2

SMILES: CC(CNC(=O)c1ccc(N)cc1)c1ccccc1 (centres undefined)
- Activity [1]: activity at 300 mg/kg
- Toxicity [2]: activity at 300 mg/kg
- Activity [3]: activity at 300 mg/kg
- Activity [4]: activity at 300 mg/kg
- Toxicity [5]: activity at 300 mg/kg
- Activity [6]: activity at 300 mg/kg

SMILES: CCCN(CCC)C(=O)c1ccc(N)cc1
- Activity [7]: Activity at 100 mg/kg
- TD50 [8]: 116 mg/kg
- PI [9]: 1.9
- Activity [10]: Activity at 100 mg/kg
- Toxicity [11]: Activity at 100 mg/kg,*-Loss of righting reflex at < 300 mg/kg
- Activity [12]: Activity at 100 mg/kg
- Toxicity [13]: Activity at 100 mg/kg,*-Loss of righting reflex at < 300 mg/kg
- Activity [14]: Activity at 100 mg/kg
- ED50 [15]: inactive

SMILES: CCCCCCNC(=O)c1ccc(N)cc1
- Activity [16]: activity at 100 mg/kg
- Activity [17]: No activity
- Toxicity [18]: No activity
- Toxicity [19]: activity at 100 mg/kg *-LD50 < 300 mg/kg
- Activity [20]: No activity
- Activity [21]: No activity

SMILES: CCCCCNC(=O)c1ccc(N)cc1
- Activity [22]: No activity
- PI [9]: 1.6
- Activity [23]: Activity at 100 mg/kg
- TD50 [24]: 68.5 mg/kg
- Activity [25]: No activity
- Activity [14]: Activity at 100 mg/kg
- PI [26]: 1.2
- Toxicity [27]: No activity
- Toxicity [28]: activity at 100 mg/kg

SMILES: CC(NC(=O)c1ccc(N)cc1)c1ccccc1 (centres undefined)
- Activity [29]: activity at 100 mg/kg
- TD50 [8]: 171 mg/kg
- PI [9]: 9.5
- Toxicity [2]: activity at 300 mg/kg
- Activity [3]: activity at 100 mg/kg
- Toxicity [5]: activity at 300 mg/kg
- PI [26]: 4.1
- Activity [30]: activity at 100 mg/kg

SMILES: CCNC(=O)c1ccc(N)cc1
- Activity [31]: Activity at 100 mg/kg
- Toxicity [32]: Activity at 600 mg/kg
- Activity [12]: Activity at 100 mg/kg
- Activity [33]: Activity at 100 mg/kg
- Activity [14]: Activity at 100 mg/kg
- Toxicity [34]: Activity at 600 mg/kg
